# Data taken from ChEMBL document CHEMBL3997791, “Nanomolar-Potency Aminophenyl-1,3,5-triazine Activators of the Cystic Fibrosis Transmembrane Conductance Regulator (CFTR) Chloride Channel for Prosecretory Therapy of Dry Eye Diseases” (J Med Chem, 2017).
# Activity calls are given as the source filed them. The calls are words filed in the database; no cut-off is given here.
# Target: T1, Cystic fibrosis transmembrane conductance regulator (Homo sapiens, UniProt P13569)
# Experiment: Activation of human CFTR expressed in FRT cells co-expressing YFP assessed as increase in forskolin-stimulated iodide influx measured after 10 mins for 2 to 12 sec by fluorescence assay
# Format: cell-based
# Conditions: not given
# Target sequence in this assay (P13569 whole entry): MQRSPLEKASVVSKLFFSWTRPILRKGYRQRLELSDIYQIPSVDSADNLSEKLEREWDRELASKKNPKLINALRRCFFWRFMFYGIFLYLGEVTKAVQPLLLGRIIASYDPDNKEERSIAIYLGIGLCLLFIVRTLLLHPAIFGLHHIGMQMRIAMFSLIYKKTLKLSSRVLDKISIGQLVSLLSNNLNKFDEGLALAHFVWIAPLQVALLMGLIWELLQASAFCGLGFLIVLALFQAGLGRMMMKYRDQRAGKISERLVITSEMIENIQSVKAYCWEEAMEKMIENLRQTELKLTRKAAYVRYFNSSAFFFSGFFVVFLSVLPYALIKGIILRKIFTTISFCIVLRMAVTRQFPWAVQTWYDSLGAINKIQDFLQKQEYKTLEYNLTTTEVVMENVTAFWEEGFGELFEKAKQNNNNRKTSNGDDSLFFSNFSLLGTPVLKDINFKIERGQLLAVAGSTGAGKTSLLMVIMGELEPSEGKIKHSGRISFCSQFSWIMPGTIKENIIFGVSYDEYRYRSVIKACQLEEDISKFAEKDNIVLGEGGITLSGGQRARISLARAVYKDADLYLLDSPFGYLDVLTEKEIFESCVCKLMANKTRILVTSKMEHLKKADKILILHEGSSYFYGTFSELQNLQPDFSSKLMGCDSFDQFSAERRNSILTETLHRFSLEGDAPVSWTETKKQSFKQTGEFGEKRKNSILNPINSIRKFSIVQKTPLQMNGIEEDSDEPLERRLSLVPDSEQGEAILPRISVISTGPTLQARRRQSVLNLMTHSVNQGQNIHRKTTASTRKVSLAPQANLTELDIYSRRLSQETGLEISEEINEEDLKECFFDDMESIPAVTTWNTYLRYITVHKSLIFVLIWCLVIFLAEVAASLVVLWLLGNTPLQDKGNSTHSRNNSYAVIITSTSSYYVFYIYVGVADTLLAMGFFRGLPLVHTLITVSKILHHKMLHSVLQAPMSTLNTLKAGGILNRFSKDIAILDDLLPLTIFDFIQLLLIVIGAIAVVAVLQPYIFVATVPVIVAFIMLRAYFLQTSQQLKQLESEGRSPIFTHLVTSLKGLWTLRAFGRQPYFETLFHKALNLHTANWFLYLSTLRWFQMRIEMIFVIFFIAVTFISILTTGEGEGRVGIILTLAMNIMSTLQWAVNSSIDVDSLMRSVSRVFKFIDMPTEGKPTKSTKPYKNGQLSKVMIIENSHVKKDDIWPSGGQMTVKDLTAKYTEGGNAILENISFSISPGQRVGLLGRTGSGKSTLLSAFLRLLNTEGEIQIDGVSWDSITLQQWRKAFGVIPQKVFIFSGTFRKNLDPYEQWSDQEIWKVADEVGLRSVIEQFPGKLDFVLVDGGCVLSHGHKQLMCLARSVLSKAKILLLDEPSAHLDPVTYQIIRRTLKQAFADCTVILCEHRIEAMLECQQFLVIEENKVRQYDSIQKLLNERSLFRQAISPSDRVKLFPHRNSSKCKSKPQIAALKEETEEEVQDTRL
row,SMILES,EC50 [nM]
1,CCN(CC)c1nc(Nc2cccc(Cl)c2)nc(OC(C(F)(F)F)C(F)(F)F)n1,2800
2,CCN(CC)c1nc(Nc2ccc(C(=O)O)cc2)nc(OCC(F)(F)C(F)F)n1,2500
3,CCN(CC)c1nc(Nc2cccc([N+](=O)[O-])c2)nc(OC(C(F)(F)F)C(F)(F)F)n1,200
4,CCN(CC)c1nc(Nc2ccc3[nH]ncc3c2)nc(OC(C(F)(F)F)C(F)(F)F)n1,2800
5,CCN(CC)c1nc(Nc2ccc([N+](=O)[O-])cc2)nc(OC(C(F)(F)F)C(F)(F)F)n1,18000

# Target: T1, Cystic fibrosis transmembrane conductance regulator
# Experiment: Activation of human CFTR expressed in FRT cells co-expressing YFP assessed as increase in forskolin-stimulated iodide influx at 10 uM measured after 10 mins for 2 to 12 sec by fluorescence assay
# Format: cell-based
# Conditions: not given
# In short: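 FRT cells stably coexpressing human wild-type CFTR and YFP-H148Q halide sensor; PBS wash, then 10 min with compound in PBS containing 125 nM forskolin. Plate reader: 2 s baseline, then 12 s after rapid iodide-containing solution addition; initial iodide influx rate taken as linear measure of channel function.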
# Target sequence in this assay (P13569 whole entry, looked up): as the sequence (P13569 whole entry) above
row,SMILES,Activity
1,COc1nc(Nc2ccc([N+](=O)[O-])cc2)nc(OC)n1,inactive
2,O=[N+]([O-])c1ccc(Nc2nc(OC(C(F)(F)F)C(F)(F)F)nc(OC(C(F)(F)F)C(F)(F)F)n2)cc1,inactive
3,C=CCNc1nc(Nc2cccc([N+](=O)[O-])c2)nc(OC(C(F)(F)F)C(F)(F)F)n1,Active
4,O=[N+]([O-])c1ccccc1Nc1nc(OC(C(F)(F)F)C(F)(F)F)nc(OC(C(F)(F)F)C(F)(F)F)n1,inactive
5,COc1ccc(Nc2nc(NC3CCCCC3)nc(OC(C(F)(F)F)C(F)(F)F)n2)cc1,inactive
6,Cc1ccc(Nc2nc(OC(C(F)(F)F)C(F)(F)F)nc(OC(C(F)(F)F)C(F)(F)F)n2)cc1,inactive
7,CCN(CC)c1nc(Nc2ccccc2)nc(OC(C(F)(F)F)C(F)(F)F)n1,Active
8,CNc1nc(Nc2ccc([N+](=O)[O-])cc2)nc(OCC(F)(F)C(F)F)n1,Active
9,CNc1nc(Nc2ccccc2C(F)(F)F)nc(OC(C(F)(F)F)C(F)(F)F)n1,inactive
10,FC(F)(F)COc1nc(Nc2ccc(OC(F)(F)F)cc2)nc(NC2CC2)n1,inactive
11,COc1nc(Nc2ccc(OC)c(Cl)c2)nc(OC)n1,inactive
12,FC(F)(F)C(Oc1nc(N2CCCCCC2)nc(N(c2ccccc2)c2ccccc2)n1)C(F)(F)F,inactive
13,CC(=O)c1ccc(Nc2nc(OC(C(F)(F)F)C(F)(F)F)nc(OC(C(F)(F)F)C(F)(F)F)n2)cc1,inactive
14,Cc1ccc(Nc2nc(OC(C(F)(F)F)C(F)(F)F)nc(N3CCCCC3)n2)cc1,inactive
15,Cc1ccccc1Nc1nc(OC(C(F)(F)F)C(F)(F)F)nc(OC(C(F)(F)F)C(F)(F)F)n1,inactive
16,FC(F)(F)C(Oc1nc(Nc2ccccc2)nc(OC(C(F)(F)F)C(F)(F)F)n1)C(F)(F)F,inactive
17,FC(F)(F)C(Oc1nc(Nc2cccnc2)nc(OC(C(F)(F)F)C(F)(F)F)n1)C(F)(F)F,inactive
18,CN(C)c1nc(Nc2ccc(OC(F)(F)F)cc2)nc(OCC(F)(F)F)n1,inactive
19,CNc1nc(Nc2ccc(OC(F)(F)Cl)cc2)nc(OCC(F)(F)F)n1,inactive
20,Fc1ccc(Nc2nc(OC(C(F)(F)F)C(F)(F)F)nc(N3CCCCC3)n2)cc1,inactive
21,CNc1nc(Nc2ccc(C(C)=O)cc2)nc(OC(C(F)(F)F)C(F)(F)F)n1,inactive
22,CC(=O)N1CCN(c2nc(Nc3ccccc3C(=O)c3ccccc3)nc(OC(C(F)(F)F)C(F)(F)F)n2)CC1,inactive
23,O=[N+]([O-])c1cccc(Nc2nc(OC(C(F)(F)F)C(F)(F)F)nc(OC(C(F)(F)F)C(F)(F)F)n2)c1,inactive
24,FC(F)(F)COc1nc(Nc2ccccc2)nc(OCC(F)(F)F)n1,inactive
25,CCC(C)Nc1nc(Nc2ccc([N+](=O)[O-])cc2)nc(OC(C(F)(F)F)C(F)(F)F)n1 (configuration not stated),inactive
26,FC(F)(F)COc1nc(Nc2ccc(OC(F)(F)Cl)cc2)nc(OCC(F)(F)F)n1,inactive
27,CC(C)Nc1nc(Nc2ccc([N+](=O)[O-])cc2)nc(OC(C(F)(F)F)C(F)(F)F)n1,inactive
28,FC(F)(F)C(Oc1nc(Nc2ccc(Cl)cc2)nc(N2CCOCC2)n1)C(F)(F)F,inactive
29,CC(C)(C)Nc1nc(Nc2ccc(OC(F)(F)Cl)cc2)nc(OCC(F)(F)F)n1,inactive

# Tested on: not listed separately
# Experiment: Metabolic stability in rat hepatic microsomes assessed as parent compound remaining at 5 uM after 15 mins in presence of NADPH by LC-MS analysis
# Format: ADME, Microsome
# Conditions: liver microsomes, read-out: Stability
# In short: (§1)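 Compound at 5 μM incubated at 37 °C with rat liver microsomes (1 mg/mL) in potassium phosphate buffer with 1 mM NADPH; quenched with ice-cold EtOAc, centrifuged, supernatant analysed by LC/MS (C18, water/acetonitrile with 0.1% formic acid gradient, UV 254 nm) for parent remaining; mean ± SEM, n = 3.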
row,SMILES,"remaining at […], 5 µM [%]"
1,CCN(CC)c1nc(Nc2ccccc2)nc(OC(C(F)(F)F)C(F)(F)F)n1,< 40

# Tested on: not listed separately
# Experiment: Metabolic stability in rat hepatic microsomes assessed as parent compound remaining at 5 uM after 60 mins in presence of NADPH by LC-MS analysis
# Format: ADME, Microsome
# Conditions: liver microsomes, read-out: Stability
# In short: as §1
row,SMILES,"remaining at 1 h, 5 µM [%]"
1,CCN(CC)c1nc(Nc2ccc3ncoc3c2)nc(OC(C(F)(F)F)C(F)(F)F)n1,60

# Tested on: Mus musculus
# Experiment: Induction of tear secretion in mouse at 250 pmol administered as single topical dose up to 8 hrs by phenol red thread test
# Format: functional
# Conditions: not given
# In short: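 Mice 8–12 weeks (25–35 g); single ocular dose of 250 pmol (100 μM) in 2.5 μL vehicle (0.3% CMC in Ringer's), both eyes treated identically, vehicle control. Tear volume by phenol red thread, 10 s in lateral canthus under isoflurane, before and at set times after dosing. 5 mice, 10 eyes per condition; two-way ANOVA with Dunnett test.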
row,SMILES,Activity
1,CCN(CC)c1nc(Nc2ccccc2)nc(OC(C(F)(F)F)C(F)(F)F)n1,Active
